Source: ChEMBL document CHEMBL2346548, “Design, synthesis, and structure-activity relationship studies of tryptanthrins as antitubercular agents” (J Nat Prod, 2013)
In brackets after ≈: the same amount, converted by molar mass.

Columns and labels:
[1] = tested on: Mycobacterium tuberculosis; experiment: Antitubercular activity against non-replicating Mycobacterium tuberculosis H37Rv incubated for 10 days by LORA method; type: functional; details: 240 h
Summary of the method: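 H37Rv carrying pFCA-luxAB was adapted to low oxygen by gradual self-depletion in a sealed, slowly stirred flask. It was then exposed to compounds for 10 days under anaerobic conditions. Cultures recovered for 28 h in ambient oxygen before n-decanal substrate was added and luminescence read. MIC was the lowest concentration giving a 90% reduction in luminescence versus untreated controls.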

[2] = AUC (0 to infinity) in C57BL/6 mouse at 40 mg/kg, po formulated in 20% DMSODMSO, 20% PEG400, 60% (30% HP-beta-CD in water); type: ADME, organism-based; set-up: dose 40 mg/kg, route oral, time infinity; details: plasma
[3] = Oral bioavailability in Sprague-Dawley rat at 20 mg/kg; type: ADME, organism-based; details: in vivo
CYP2C9 = CYP2C9 (Homo sapiens, UniProt P11712); experiment: Inhibition of human recombinant CYP2C9 at 10 uM incubated for 80 mins at 37 degC using 7-methoxy-4-trifluoromethylcoumarin substrate; type: ADME; details: recombinant CYP2C9, probe 7-methoxy-4-trifluoromethylcoumarin
Sequence of CYP2C9 (P11712 whole entry): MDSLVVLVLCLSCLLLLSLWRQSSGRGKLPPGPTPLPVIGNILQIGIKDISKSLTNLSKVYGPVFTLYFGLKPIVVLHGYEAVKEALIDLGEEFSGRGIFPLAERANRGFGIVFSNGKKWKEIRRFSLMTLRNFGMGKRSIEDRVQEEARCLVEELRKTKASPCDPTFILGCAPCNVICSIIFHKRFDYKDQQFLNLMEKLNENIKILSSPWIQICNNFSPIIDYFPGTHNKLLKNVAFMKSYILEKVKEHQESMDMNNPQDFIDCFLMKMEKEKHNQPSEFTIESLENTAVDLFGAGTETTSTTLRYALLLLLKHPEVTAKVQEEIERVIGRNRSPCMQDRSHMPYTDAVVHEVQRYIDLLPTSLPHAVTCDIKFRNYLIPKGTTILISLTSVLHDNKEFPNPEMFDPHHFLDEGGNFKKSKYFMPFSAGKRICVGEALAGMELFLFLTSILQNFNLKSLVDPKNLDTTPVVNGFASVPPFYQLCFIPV

[4] = AUC (0 to infinity) in Sprague-Dawley rat at 20 mg/kg, po; type: ADME, organism-based; set-up: time infinity, dose 20 mg/kg, route oral; details: plasma
Salmonella typhimurium [5] = experiment: Toxicity in Salmonella typhimurium TA100 assessed as compound level per well causing cytotoxicity at 0.25 to 240 ug/well in absence of rat liver S9 fraction; type: organism-based; details: salmonella enterica subsp. enterica serovar typhimurium
Summary of the method: (§1)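 MicroAmes: strains preincubated with or without Aroclor-induced rat liver S9, duplicate wells, six concentrations 0.25–250 μg equivalents/well; DMSO vehicle, 4-nitroquinoline-N-oxide (−S9) and 2-aminoanthracene (+S9) positive controls; revertant colonies counted; cytotoxicity noted as reduced revertants or background lawn; precipitation recorded.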

Salmonella typhimurium [6] = experiment: Mutagenicity in Salmonella typhimurium TA98 assessed as mean revertant colonies at 0.25 to 240 ug/well in presence of rat liver S9 fraction; type: toxicity, organism-based; details: salmonella enterica subsp. enterica serovar typhimurium; summary of the method: as §1
[7] = Metabolic stability in human liver microsomes assessed as parent compound remaining at 1 uM incubated for 1 hr by HPLC-MS/MS method; type: ADME, Microsome; details: read-out: Stability
Summary of the method: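 Pooled mixed-gender human liver microsomes (0.3 mg/mL protein), 1 μM compound with NADP-regenerating system in phosphate buffer pH 7.4, 1 h at 37 °C; parent measured at start and end by HPLC-MS/MS; duplicate means.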

[8] = tested on: Mycobacterium tuberculosis; experiment: Antitubercular activity against Mycobacterium tuberculosis Erdman ATCC 35801 infected in C57BL/6 mouse assessed as viable bacterial load in spleen at 200 mg/kg twice daily through gavage 5 days per week for 4 weeks starting on 10th day post-infection (reference value: 4.79 +/- 0.21 log10CFU/spleen); type: functional
[9] = Half life in C57BL/6 mouse at 40 mg/kg, po formulated in 0.1% SLS; type: ADME, organism-based; set-up: dose 40 mg/kg, route oral; details: in vivo
Summary of the method: (§2)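 Female C57BL/6 mice, single 40 mg/kg oral gavage; three mice per time point; plasma at 30 min to 24 h, LC-MS; noncompartmental parameters reported as means.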

[10] = Efflux ratio in human Caco2 cells incubated for 1 hr at 37 degC by HPLC-MS/MS method; type: ADME, cell-based; details: Caco-2
Salmonella typhimurium [11] = experiment: Toxicity in Salmonella typhimurium TA100 assessed as compound level per well causing cytotoxicity at 0.25 to 240 ug/well in presence of rat liver S9 fraction; type: organism-based; details: salmonella enterica subsp. enterica serovar typhimurium; summary of the method: as §1
[12] = AUC (0 to infinity) in C57BL/6 mouse at 40 mg/kg, po formulated in 0.1% SLS; type: ADME, organism-based; set-up: time infinity, dose 40 mg/kg, route oral; details: plasma
[13] = Tmax in C57BL/6 mouse at 40 mg/kg, po formulated in 0.1% SLS; type: ADME, organism-based; set-up: dose 40 mg/kg, route oral; details: in vivo; summary of the method: as §2
[14] = Volume of distribution in Sprague-Dawley rat at 5 mg/kg, iv; type: ADME, organism-based; set-up: dose 5 mg/kg, route intravenous; details: in vivo
Summary of the method: (§3)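 Male Sprague-Dawley rats (n = 3), single 5 mg/kg iv dose as solution in PEG300/DMSO 50:50; plasma sampled 0.083–24 h, LC-MS bioanalysis; noncompartmental analysis, means.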

[15] = AUC (0 to infinity) in Sprague-Dawley rat at 5 mg/kg, iv; type: ADME, organism-based; set-up: time infinity, dose 5 mg/kg, route intravenous; details: plasma
[16] = Tmax in Sprague-Dawley rat at 20 mg/kg, po; type: ADME, organism-based; set-up: dose 20 mg/kg, route oral; details: in vivo
Vero = experiment: Cytotoxicity against african green monkey Vero cells; type: cell-based, Chlorocebus sabaeus; details: Chlorocebus sabaeus, Vero; read-out: IC50
[17] = Permeability across apical to basolateral side in human Caco2 cells incubated for 1 hr at 37 degC by HPLC-MS/MS method; type: ADME, cell-based; details: Caco-2
Summary of the method: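 TC7 (Caco-2 subclone) monolayer; 10 μM compound in 1% DMSO in HBSS-MES pH 6.5 on apical donor side, basolateral receiver pH 7.4; shaken 1 h at 37 °C; receiver sampled, HPLC-MS/MS; duplicate means.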

[18] = tested on: Mycobacterium tuberculosis; experiment: Antitubercular activity against Mycobacterium tuberculosis H37Rv incubated at 37 degC for 14 days in presence of 40% human serum by microplate alamar blue assay; type: functional; details: 336 h
Summary of the method: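 This is the MABA run in 7H9 broth containing 40% human serum. Compounds were 2-fold serially diluted, and wells were inoculated with H37Rv at 2 × 10⁵ CFU/mL. Incubation was at 37 °C for 14 days, then Alamar Blue was added. MIC was the lowest concentration preventing the blue-to-pink colour change.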

[19] = Cmax in C57BL/6 mouse at 40 mg/kg, po formulated in 20% DMSODMSO, 20% PEG400, 60% (30% HP-beta-CD in water); type: ADME, organism-based; set-up: dose 40 mg/kg, route oral; details: in vivo; summary of the method: as §2
[20] = Distribution coefficient, log D of the compound between n-octanol and PBS buffer at pH 7.4 incubated for 1 hr by shake flask method; type: physicochemical
Summary of the method: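 Partition between n-octanol and PBS pH 7.4 after 1 h shaking at room temperature; phases analysed by HPLC with photodiode detection; logD = log10 of organic/aqueous amount.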

[21] = Elimination half life in Sprague-Dawley rat at 5 mg/kg, iv; type: ADME, organism-based; set-up: dose 5 mg/kg, route intravenous; details: in vivo, read-out: beta t1/2 (converted); summary of the method: as §3
[22] = Cmax in Sprague-Dawley rat at 20 mg/kg, po; type: ADME, organism-based; set-up: dose 20 mg/kg, route oral; details: in vivo
[23] = Half life in Sprague-Dawley rat at 20 mg/kg, po; type: ADME, organism-based; set-up: dose 20 mg/kg, route oral; details: in vivo
[24] = Protein binding in human plasma at 10 uM incubated for 8 hrs at 37 degC by equilibrium dialysis method; type: ADME, cell-free; details: read-out: PPB (converted)
Summary of the method: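 Equilibrium dialysis: 10 μM compound in 1% DMSO in human plasma vs 0.05 M phosphate buffer pH 7.5 across 12–14 K cutoff membrane, at least 8 h at 37 °C; HPLC-photodiode detection at 230 nm; duplicate means.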

[25] = tested on: Mycobacterium tuberculosis; experiment: Antitubercular activity against Mycobacterium tuberculosis Erdman ATCC 35801 infected in C57BL/6 mouse assessed as viable bacterial load in spleen at 200 mg/kg/day through gavage 5 days per week for 4 weeks starting on 10th day post-infection (reference value: 4.79 +/- 0.21 log10CFU/spleen); type: functional
[26] = tested on: Mycobacterium tuberculosis; experiment: Antitubercular activity against Mycobacterium tuberculosis H37Rv incubated at 37 degC for 7 days by microplate alamar blue assay; type: functional; details: Mycobacterium tuberculosis, H37Rv, 168 h
Summary of the method: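 Mtb H37Rv was grown in 7H9 broth with glycerol, Casitone, 10% OADC and 0.05% Tween 80 to OD600 0.4. Compounds were 2-fold serially diluted from DMSO stocks in 7H9, and wells were inoculated at 2 × 10⁵ CFU/mL. After 7 days at 37 °C, Alamar Blue was added and read after a further 24 h. MIC was the lowest concentration preventing the blue-to-pink change.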

## O=C1C2=Nc3ccccc3CN2c2ccc(Cl)cc21
[1]
  MIC90: 24 µg/mL (≈ 89.3 µM)
[2]
  AUC(0-inf): 968 ng·h/mL
[3]
  bioavailability: 8%
CYP2C9
  inhibition at 80 min, 10 µM: 27%
[4]
  AUC(0-inf): 300 ng·h/mL
Salmonella typhimurium [5]
  Activity: >= 2.5 ug
Salmonella typhimurium [6]
  Activity: Non-toxic
[7]
  remaining at 1 h, 1 µM: 53%
[8]
  log10cfu: 4.89
[9]
  half-life: 3.08 h
[10]
  efflux ratio at 1 h: > 1
Salmonella typhimurium [11]
  Activity: >= 2.5 ug
[12]
  AUC(0-inf): 1400 ng·h/mL
[13]
  Tmax: 1 h
[14]
  Vd: 11.7 L/kg
[15]
  AUC(0-inf): 930 ng·h/mL
[16]
  Tmax: 2 h
Vero
  IC50: 40 µg/mL (≈ 149 µM)
[17]
  Papp A→B at 1 h: 60.8 ×10⁻⁶ cm/s
[18]
  MIC: 0.125 µg/mL
[19]
  Cmax: 371 ng/mL
[20]
  logD at 1 h: 3.37
[21]
  half-life: 1.42 h
[22]
  Cmax: 50 ng/mL
[23]
  half-life: 3.33 h
[24]
  fraction unbound at 8 h, 10 µM: 0.013
[25]
  log10cfu: 4.85
[26]
  MIC: 0.125 µg/mL (≈ 0.465 µM)
